# Laboratory results published in paper PMC3523195 (Bioorganic & medicinal chemistry, 2011).
# Marks after values point to notes of the source that are not given here.
# Legend:
# [1] = tested on: melanized C. neoformans var. grubii; experiment: halo assay; type: cell-based, Cryptococcus neoformans var. grubii (MAT α, H99 serotype A); conditions: for Halo diameter: var. grubii
# How it was run: (§1)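 Paper disks (6.5 mm) were loaded from DMSO stock solutions and air-dried 3 h at RT, then placed on lawns of target cells. The medium was defined minimal agar with 1 mM L-dopa, dopamine or epinephrine to give melanized cells. Doses were 20 μg/disk test compound, or 10 μg test compound with or without 2 μg amphotericin B per disk. Plates ran 6–8 days at 30 °C, and halo diameter (mm) and clarity were recorded.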
# [2] = tested on: C. neoformans var. grubii; experiment: microtiter plate assay of melanization in liquid medium; type: cell-based, Cryptococcus neoformans var. grubii; conditions: for Melanization of treated cells, observed visually: 10 days, 30 °C
# [3] = tested on: melanized C. neoformans var. gattii; experiment: halo assay; type: cell-based, Cryptococcus neoformans var. gattii (MAT α, serotype B)
# How it was run: as §1
# [4] = tested on: laccase and melanin formation in C. neoformans; conditions: cited from earlier work
# [5] = 20 μg/disk, 1 mM L-dopa, 30 °C, 6 to 8 days
# [6] = 10 μg per disk, 1 mM L-dopa, 6 days
# [7] = 20 μg per disk, 1 mM L-dopa in minimal medium, 6 to 8 days
# [8] = 20 μg per disk, 1 mM dopamine in minimal medium, 6 to 8 days
# [9] = 20 μg per disk, 1 mM epinephrine in minimal medium, 6 to 8 days
smiles,measurement,setting,value
"C[C@@H]1[C@H](O)[C@@H](C)/C=C/C=C/C=C/C=C/C=C/C=C/C=C/[C@H](O[C@@H]2O[C@H](C)[C@@H](O)[C@H](N)[C@@H]2O)C[C@@H]2O[C@](O)(C[C@@H](O)C[C@@H](O)[C@H](O)CC[C@@H](O)C[C@@H](O)CC(=O)O[C@H]1C)C[C@H](O)[C@H]2C(=O)O [AMB, amphotericin B, reference compound]",Appearance of the halo surrounding the disk,"[1]; 2 μg per disk, alone, 1 mM L-dopa",clear zone of inhibition
same,Appearance of the halo surrounding the disk,[1]; [5],very clear zone of inhibition
same,"Melanization of treated cells, observed visually","[2]; 0.0625 μg/mL, 1 mM catecholamine",growth of melanized cells was observed
"CC[C@H]1CCCC[C@@]2(C[C@@H]3CC[C@@H]4[C@H](C(=O)OCCCCCCCCCCCCCCCC(=O)N(CCCN)CCCCN)[C@]5(CCC[C@@H](C)O5)NC(=[N+]34)N2)O1.[Cl-] [compound 1, ptilomycalin A]",Halo diameter,[3]; [6],9.50 ^b mm
same,Halo diameter,[3]; [7],17 ^c mm
same,Halo diameter,[3]; [8],18 ^c mm
same,Halo diameter,[3]; [9],12 ^c mm
same,Appearance of the halo surrounding the disk,"[1]; 10 μg per disk, alone, 1 mM L-dopa",presence of non-melanized cells on the halo surrounding the disk
same,Appearance of the halo surrounding the disk,[1]; [5],a halo of non-melanized cells were observed
same,Interaction with AMB in halo assay,"[1]; 1 10 μg combined with AMB 2 μg per disk, 1 mM L-dopa",synergizes the fungicidal activity of AMB
same,Halo diameter,[1]; [6],13.5 ^b mm
same,Halo diameter,[1]; [7],17 ^c mm
same,Halo diameter,[1]; [8],15 ^c mm
same,Halo diameter,[1]; [9],12 ^c mm
same,"Melanization of treated cells, observed visually","[2]; 0.8 μg/mL, 1 mM catecholamine (epinephrine, dopamine or L-dopa)",only non-melanized cells grew
same,Melanization of treated cells,"[2]; 0.8 μg/mL, after 21 days",remained non-melanized
O=C(O)CNCP(=O)(O)O [glyphosate],Inhibition of melanization of C. neoformans,[4],reported to inhibit melanization
same,Inhibitory activity on growth or melanization,"[2]; 200 μg/mL, under the authors' conditions",no significant inhibitory activity
same,"Melanization of treated cells, observed visually","[2]; 200 μg/mL, 1 mM catecholamine",growth of melanized cells was observed
C[C@@H](c1ncncc1F)[C@](O)(Cn1cncn1)c1ccc(F)cc1F [voriconazole],Inhibition of laccase and consequent melanin formation in C. neoformans,[4],inhibition of laccase and consequent melanin formation
"Clc1ccc(COC(Cn2ccnc2)c2ccc(Cl)cc2Cl)c(Cl)c1 (stereo not drawn) [MCZ, miconazole]","Melanization of treated cells, observed visually","[2]; 0.5 μg/mL, 1 mM catecholamine",growth of melanized cells was observed
